Source: ChEMBL document CHEMBL1145983, “Novel indolyl aryl sulfones active against HIV-1 carrying NNRTI resistance mutations: synthesis and SAR studies” (J Med Chem, 2003)

What was measured:
[1] = system: Human immunodeficiency virus 1; assay: Anti-HIV activity protecting MT-4 cells from HIV-1 induced cytopathogenicity; type: functional, organism-based; settings: Human immunodeficiency virus 1, MT4
[2] = system: MT4; assay: Cytotoxicity, reducing the vaiability of mock-infected cells; type: functional; settings: Homo sapiens
[3] = system: Human immunodeficiency virus 1; assay: Selectivity ratio of CC50/EC50; type: functional
Summary of the method: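 Ratio of CC50 (MTT viability of mock-infected MT-4 cells) to EC50 (MTT-based 50% protection of HIV-1-infected MT-4 cells from cytopathicity), both determined in parallel.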

[4] = system: MT-4 (Homo sapiens); assay: Anti-HIV activity to protect MT-4 cells from cytopathogenicity induced by HIV-1 K103N-Y181C (MTT method)
[5] = target: Human immunodeficiency virus type 1 reverse transcriptase (Human immunodeficiency virus 1, UniProt Q72547, K103N); assay: Activity to inhibit HIV-1 Reverse transcriptase activity in K103N
Summary of the method: (§1)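 Purified recombinant RT (wt or K103N mutant) assayed for RNA-dependent DNA polymerase activity. Buffer: 50 mM Tris-HCl pH 7.8, 80 mM KCl, 6 mM MgCl2, 1 mM DTT, 0.1 mg/mL BSA. Template:primer was poly(rC)-oligo(dG)12-18 at 0.5 OD260 unit/mL, with [3H]dGTP. Incubated 30 min at 37 °C; acid-insoluble radioactivity counted on glass-fibre filters. IC50 reported as mean of two experiments.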

[6] = target: Human immunodeficiency virus type 1 reverse transcriptase (Human immunodeficiency virus 1, UniProt Q72547); assay: Activity to inhibit HIV-1 Reverse transcriptase activity in WT IIIB; summary of the method: as §1
[7] = system: C8166; assay: Anti-HIV activity to reduce the amount of p24 in WT IIIB infected C8166 cells; type: functional, cell-based; settings: Homo sapiens
Summary of the method: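 HIV-1 IIIB came from supernatants of persistently infected H9/IIIB cells; stock 4.5 × 10^6 CCID50/mL. Acutely infected C8166 cells (1 × 10^4/well) were incubated at 37 °C with or without compound dilutions. p24 was measured by immunoenzymatic kit. Value is the concentration reducing p24 by 90%; mean of three experiments.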

| SMILES | EC50 [1] [µM] | CC50 [2] [µM] | Selectivity index [3] | EC50 [4] [µM] | IC50 [5] [µM] | IC50 [6] [µM] | EC90 [7] [µM] |
| --- | --- | --- | --- | --- | --- | --- | --- |
| NC(=O)c1[nH]c2ccc(Cl)cc2c1S(=O)(=O)c1ccc(Cl)cc1 | 0.011 | > 200 | >18182 | – | – | – | – |
| NC(=O)c1[nH]c2ccc(Cl)cc2c1Sc1ccccc1 | 0.02 | 9 | 450 | – | – | – | – |
| NNC(=O)c1[nH]c2ccc(Cl)cc2c1S(=O)(=O)c1cc(Cl)ccc1N | 0.3 | 19 | 63 | – | – | – | – |
| NC(=O)c1[nH]c2ccccc2c1S(=O)(=O)c1cc(Cl)ccc1N | 0.3 | 3.5 | 11.7 | – | – | – | – |
| NC(=O)c1cc2cc(Cl)ccc2n1S(=O)(=O)c1ccccc1 | 66 | > 200 | >3 | – | – | – | – |
| CCOC(=O)c1[nH]c2ccccc2c1S(=O)(=O)c1cc(Cl)ccc1N | 2.5 | > 200 | >91 | – | – | – | – |
| NC(=O)c1[nH]c2ccc(Cl)cc2c1S(=O)(=O)c1cc(Cl)ccc1N | 0.04 | 4.6 | 115 | – | – | – | – |
| O=S(=O)(c1ccccc1)n1ccc2cc(Cl)ccc21 | > 75 | 75 | – | – | – | – | – |
| CC(C)OC(=O)c1cn(S(=O)(=O)c2ccccc2)c2ccc(Cl)cc12 | > 200 | > 200 | – | – | – | – | – |
| NC(=O)c1cn(S(=O)(=O)c2ccccc2)c2ccc(Cl)cc12 | > 200 | 200 | – | – | – | – | – |
| NC(=O)c1[nH]c2ccccc2c1Sc1ccccc1 | 1.4 | 14 | 10 | – | – | – | – |
| CCOC(=O)c1cc2ccccc2n1S(=O)(=O)c1ccccc1[N+](=O)[O-] | > 200 | > 200 | – | – | – | – | – |
| CCOC(=O)c1[nH]c2ccccc2c1Sc1ccccc1 | > 200 | > 200 | – | – | – | – | – |
| NNC(=O)c1[nH]c2ccc(Cl)cc2c1Sc1cc(Cl)ccc1N | > 13 | 13 | – | – | – | – | – |
| CCOC(=O)c1[nH]c2ccccc2c1Sc1cc(Cl)ccc1N | > 200 | > 200 | – | – | – | – | – |
| NC(=O)c1[nH]c2ccc(Cl)cc2c1Sc1ccc(Cl)cc1 | 3.1 | 13 | 4 | – | – | – | – |
| CC(C)c1ccc(S(=O)(=O)c2c(C(N)=O)[nH]c3ccc(Cl)cc23)cc1 | 0.08 | > 200 | >2500 | – | – | – | – |
| Cc1ccc(S(=O)(=O)c2c(C(N)=O)[nH]c3ccc(Cl)cc23)c(C)c1 | 0.004 | 37 | 9250 | 10 | – | – | – |
| NC(=O)c1cn(S(=O)(=O)c2ccccc2)c2ccccc12 | > 32 | 32 | – | – | – | – | – |
| NNC(=O)c1[nH]c2ccc(Cl)cc2c1Sc1ccc(Cl)cc1 | 10 | 30 | 3 | – | – | – | – |
| NC(=O)c1[nH]c2ccccc2c1Sc1cc(Cl)ccc1N | 9 | 20 | 2.2 | – | – | – | – |
| NC(=O)c1[nH]c2ccc(Cl)cc2c1S(=O)(=O)c1ccc(F)cc1 | 0.014 | 17 | 1214 | – | – | – | – |

| SMILES | EC50 [1] [µM] | CC50 [2] [µM] | Selectivity index [3] | EC50 [4] [µM] | IC50 [5] [µM] | IC50 [6] [µM] | EC90 [7] [µM] |
| --- | --- | --- | --- | --- | --- | --- | --- |
| NNC(=O)c1[nH]c2ccc(Cl)cc2c1S(=O)(=O)c1ccccc1 | 0.01 | > 200 | >20000 | – | – | – | – |
| Cc1ccc(Sc2c(C(=O)NN)[nH]c3ccc(Cl)cc23)cc1 | 1.5 | 129 | 86 | – | – | – | – |
| CC(C)(C)c1ccc(Sc2c(C(N)=O)[nH]c3ccc(Cl)cc23)cc1 | 8 | 45 | 6 | – | – | – | – |
| CCOC(=O)c1cc2cc(Cl)ccc2n1S(=O)(=O)c1ccc(Cl)cc1 | > 200 | > 200 | – | – | – | – | – |
| O=S(=O)(c1ccccc1)n1ccc2ccccc21 | > 150 | 150 | – | – | – | – | – |
| CCOC(=O)c1cc2ccccc2n1S(=O)(=O)c1cc(Cl)ccc1N | 1.8 | 50 | 28 | – | – | – | – |
| NNC(=O)c1cc2ccccc2n1S(=O)(=O)c1ccccc1 | > 200 | > 200 | – | – | – | – | – |
| CCOC(=O)c1cn(S(=O)(=O)c2ccccc2)c2ccc(Cl)cc12 | > 42 | 42 | – | – | – | – | – |
| CCOC(=O)c1[nH]c2ccc(Cl)cc2c1S(=O)(=O)c1ccccc1N | > 200 | > 200 | – | – | – | – | – |
| NC(=O)c1[nH]c2ccc(Cl)cc2c1Sc1ccc(F)cc1 | 1.4 | 13 | 9 | – | – | – | – |
| CC(C)c1ccc(Sc2c(C(N)=O)[nH]c3ccc(Cl)cc23)cc1 | 1.9 | 52 | 27 | – | – | – | – |
| CCOC(=O)c1[nH]c2ccc(Cl)cc2c1S(=O)(=O)c1cc(Cl)ccc1N | 1.9 | > 200 | 105 | – | – | – | – |
| CCOC(=O)c1cc2cc(Cl)ccc2n1S(=O)(=O)c1ccccc1 | > 200 | > 200 | – | – | – | – | – |
| CC(=O)c1ccc2[nH]c(C(N)=O)c(S(=O)(=O)c3cc(C)cc(C)c3)c2c1 | 0.015 | > 200 | > 13300 | – | – | – | – |
| NC(=O)c1cc2ccccc2n1S(=O)(=O)c1ccccc1 | 15 | > 200 | – | – | – | – | – |
| CCOC(=O)c1cc2cc(Cl)ccc2n1S(=O)(=O)c1cc(Cl)ccc1[N+](=O)[O-] | > 31 | 31 | – | – | – | – | – |
| Cc1ccc(Sc2c(C(N)=O)[nH]c3ccc(Cl)cc23)cc1 | > 0.45 | 0.45 | – | – | – | – | – |
| CCOC(=O)c1cc2cc(Cl)ccc2n1S(=O)(=O)c1cc(Cl)ccc1N | 8.3 | 39 | 4.7 | – | – | – | – |
| CCOC(=O)c1[nH]c2ccc(Cl)cc2c1Sc1cc(Cl)ccc1N | 2.5 | > 200 | >80 | – | – | – | – |
| CC(C)(C)c1ccc(S(=O)(=O)c2c(C(N)=O)[nH]c3ccc(Cl)cc23)cc1 | 0.13 | 26 | 200 | – | – | – | – |
| NC(=O)c1[nH]c2ccc(Cl)cc2c1Sc1c(Cl)cccc1Cl | 1.2 | 61 | 51 | – | – | – | – |
| Cc1cc(C)cc(S(=O)(=O)c2c(C(N)=O)[nH]c3ccc(Cl)cc23)c1 | 0.004 | 15 | 3750 | 0.65 | > 5 | 0.031 | 0.002 |

Continued, in another order:

| EC50 [1] [µM] | SMILES | CC50 [2] [µM] | Selectivity index [3] | EC50 [4] [µM] | IC50 [5] [µM] | IC50 [6] [µM] | EC90 [7] [µM] |
| --- | --- | --- | --- | --- | --- | --- | --- |
| > 54 | CC(C)OC(=O)c1cn(S(=O)(=O)c2ccccc2)c2ccccc12 | 54 | – | – | – | – | – |
| 0.025 | Cc1cc(C)cc(S(=O)(=O)c2c(C(N)=O)[nH]c3ccc(C(C)O)cc23)c1 (stereo unspecified) | > 200 | >8000 | – | – | – | – |
| > 32 | CCOC(=O)c1cn(S(=O)(=O)c2ccccc2)c2ccccc12 | 32 | – | – | – | – | – |
| 1.6 | NC(=O)c1[nH]c2ccc(Cl)cc2c1Sc1cc(Cl)ccc1N | 33 | 20 | – | – | – | – |
| 0.006 | Cc1cc(C)cc(Sc2c(C(N)=O)[nH]c3ccc(Cl)cc23)c1 | 0.7 | 117 | – | – | – | – |
| 3.7 | CCOC(=O)c1[nH]c2ccccc2c1S(=O)(=O)c1ccccc1 | 157 | 42 | – | – | – | – |
| 0.05 | Cc1ccc(S(=O)(=O)c2c(C(=O)NN)[nH]c3ccc(Cl)cc23)cc1 | > 200 | >4000 | – | – | – | – |
| 0.18 | NC(=O)c1[nH]c2ccccc2c1S(=O)(=O)c1ccccc1 | > 200 | > 1110 | – | – | – | – |
| 5 | NNC(=O)c1[nH]c2ccc(Cl)cc2c1Sc1ccc(F)cc1 | 66 | 13 | – | – | – | – |
| 0.2 | NNC(=O)c1[nH]c2ccc(Cl)cc2c1S(=O)(=O)c1ccc(Cl)cc1 | > 200 | >1000 | – | – | – | – |
| 0.5 | NNC(=O)c1[nH]c2ccccc2c1S(=O)(=O)c1ccccc1 | 133 | 266 | – | – | – | – |
| 0.1 | NC(=O)c1[nH]c2ccc(Cl)cc2c1S(=O)(=O)c1c(Cl)cccc1Cl | 40 | 400 | – | – | – | – |
| 0.1 | Cc1cc(C)cc(S(=O)(=O)c2c(C(=O)NN)[nH]c3ccc(Cl)cc23)c1 | > 200 | >2000 | – | – | – | – |
| 0.5 | NNC(=O)c1[nH]c2ccc(Cl)cc2c1Sc1ccccc1 | 44 | 88 | – | – | – | – |
| 0.002 | Cc1cc(C)cc(S(=O)(=O)c2c(C(N)=O)[nH]c3ccc(Br)cc23)c1 | 18 | 9000 | – | – | – | – |
| > 100 | CCOC(=O)c1cc2ccccc2n1S(=O)(=O)c1cc(Cl)ccc1[N+](=O)[O-] | > 100 | – | – | – | – | – |
| 0.3 | Cc1ccccc1Sc1c(C(N)=O)[nH]c2ccc(Cl)cc12 | 26 | 87 | – | – | – | – |
| 0.3 | NNC(=O)c1[nH]c2ccc(Cl)cc2c1S(=O)(=O)c1ccc(F)cc1 | 44 | 147 | – | – | – | – |
| 2.3 | CCOC(=O)c1[nH]c2ccc(Cl)cc2c1Sc1ccccc1N | > 200 | >87 | – | – | – | – |
| > 200 | CCOC(=O)c1cc2ccccc2n1S(=O)(=O)c1ccccc1 | > 200 | – | – | – | – | – |
